{"source": "ChEMBL document CHEMBL4715799", "about": "“An N,N-Bis(benzimidazolylpicolinoyl)piperazine (BT-11): A Novel Lanthionine Synthetase C-Like 2-Based Therapeutic for Inflammatory Bowel Disease” (J Med Chem, 2016)", "key": {"Mus musculus [1]": {"test_system": "Mus musculus", "assay": "Antiinflammatory activity in LANCL2-/- C57BL/6J mouse model of DSS-induced colitis assessed as reduction of TNF-alpha positive cells at 8 mg/kg, po administered as single dose via gavage measured 7 days post DSS challenge by immunostaining based flow cytometric analysis", "format": "functional, organism-based"}, "[2]": {"assay": "Half-life in rat at 80 mg/kg, po by LC-MS/MS analysis", "settings": "in vivo"}, "Mus musculus [3]": {"test_system": "Mus musculus", "assay": "Antiinflammatory activity in C57BL/6J mouse model of DSS-induced colitis assessed as reduction of MCP1 positive cells at 8 mg/kg, po administered as single dose via gavage measured 7 days post DSS challenge by immunostaining based flow cytometric analysis", "format": "functional, organism-based"}, "Mus musculus [4]": {"test_system": "Mus musculus", "assay": "Antiinflammatory activity in C57BL/6J mouse model of DSS-induced colitis assessed as reduction in colonic lesion at 8 mg/kg, po administered as single dose via gavage measured 7 days post DSS challenge", "format": "functional, organism-based"}, "Mus musculus [5]": {"test_system": "Mus musculus", "assay": "Antiinflammatory activity in C57BL/6J mouse model of DSS-induced colitis assessed as upregulation of IL-10 secretion at 8 mg/kg, po administered as […] via gavage measured 7 days post DSS challenge by immunostaining based flow cytometric analysis", "format": "functional, organism-based", "outline": "(§1)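 DSS colitis in WT or LANCL2−/− mice; 8 mg/kg/d by daily gavage from day 0, analysed at day 7. Colonic cells (4−6 × 10^5) surface-stained 20 min with fluorochrome-conjugated antibodies, then fixed, permeabilized, Fc-blocked and stained intracellularly. Stored fixed at 4 °C in the dark. Flow cytometry with live-cell then single-cell gating.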"}, "[6]": {"assay": "Cmax in rat at 500 mg/kg, po by LC-MS/MS analysis by LC-MS/MS analysis", "format": "ADME, organism-based", "set-up": "route oral, dose 500 mg/kg", "settings": "in vivo"}, "Mus musculus [7]": {"test_system": "Mus musculus", "assay": "Antiinflammatory activity in LANCL2-/- C57BL/6J mouse model of DSS-induced colitis assessed as reduction of MCP1 positive cells at 8 mg/kg, po […] via gavage measured 7 days post DSS challenge by immunostaining based flow cytometric analysis", "format": "functional, organism-based", "outline": "as §1"}, "Mus musculus [8]": {"test_system": "Mus musculus", "assay": "Antiinflammatory activity in C57BL/6J mouse model of DSS-induced colitis assessed as upregulation of colonic LANCL2 mRNA expression at 8 mg/kg, po administered as single dose via gavage measured 3 days post DSS challenge by qRT-PCR analysis"}, "Mus musculus [9]": {"test_system": "Mus musculus", "assay": "Antiinflammatory activity in C57BL/6J mouse model of DSS-induced colitis assessed as reduction of TNF-alpha positive cells at 8 mg/kg, po administered as single dose via gavage measured 7 days post DSS challenge by immunostaining based flow cytometric analysis", "format": "functional, organism-based"}, "Mus musculus [10]": {"test_system": "Mus musculus", "assay": "Antiinflammatory activity in C57BL/6J mouse model of DSS-induced colitis assessed as upregulation of colonic LANCL2 mRNA expression at 8 mg/kg, po administered as single dose via gavage measured after 3 days by qRT-PCR analysis", "format": "functional, organism-based", "settings": "time 3.0 day", "outline": "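DSS colitis mice given 8 mg/kg/d orally versus vehicle; colon sampled on day 3 after treatment. Colonic LANCL2 mRNA measured by SYBR green real-time qPCR from 1 μg total RNA, quantified against amplicon standard curves.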"}, "[11]": {"assay": "Drug concentration in rat colon at 80 mg/kg, po by LC-MS/MS analysis", "format": "ADME, organism-based", "settings": "in vivo"}, "Mus musculus [12]": {"species_on_record": "Mus musculus", "assay": "Antiinflammatory activity in C57BL/6J mouse model of DSS-induced colitis assessed as decrease in TNF-alpha gene expression at […] measured 7 days post DSS challenge by qRT-PCR analysis", "format": "functional, organism-based"}, "Mus musculus [13]": {"test_system": "Mus musculus", "assay": "Antiinflammatory activity in C57BL/6J mouse model of DSS-induced colitis assessed as increase in IL-10 gene expression at 8 mg/kg, po administered as single dose via gavage measured 7 days post DSS challenge by qRT-PCR analysis", "format": "functional, organism-based"}, "[14]": {"assay": "Apparent volume of distribution in rat at 80 mg/kg, po by LC-MS/MS analysis", "format": "ADME, organism-based", "settings": "in vivo", "outline": "(§2)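 Healthy rats given a single 80 mg/kg oral dose; plasma sampled over 0.5−48 h for pharmacokinetic parameters.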"}, "Mus musculus [15]": {"test_system": "Mus musculus", "assay": "Antiinflammatory activity in LANCL2-/- C57BL/6J mouse model of DSS-induced colitis assessed as upregulation of IL-10 secretion at 8 mg/kg, po administered as single dose via gavage measured 7 days post DSS challenge by immunostaining based flow cytometric analysis", "format": "functional, organism-based"}, "[16]": {"biological_target": "T1, LanC-like protein 2 (Mus musculus) (UniProt Q9JJK2)", "T1 sequence (whole entry)": "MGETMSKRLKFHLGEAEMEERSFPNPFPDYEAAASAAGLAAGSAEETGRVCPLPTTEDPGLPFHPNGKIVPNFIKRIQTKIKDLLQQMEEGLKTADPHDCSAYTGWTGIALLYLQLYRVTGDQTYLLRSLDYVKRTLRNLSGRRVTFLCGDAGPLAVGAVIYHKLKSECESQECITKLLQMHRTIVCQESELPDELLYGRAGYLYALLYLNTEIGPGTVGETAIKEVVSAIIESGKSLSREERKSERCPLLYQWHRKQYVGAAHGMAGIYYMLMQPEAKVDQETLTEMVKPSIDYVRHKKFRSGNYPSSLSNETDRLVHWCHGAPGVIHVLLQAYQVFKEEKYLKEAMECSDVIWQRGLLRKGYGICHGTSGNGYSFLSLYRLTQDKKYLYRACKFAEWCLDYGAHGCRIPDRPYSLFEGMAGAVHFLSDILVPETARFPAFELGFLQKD", "assay": "Activation of wild-type LANCL2 in C57BL/6J mouse splenocytes assessed as increase in intracellular cAMP production incubated for 20 hrs followed by compound redosing for 10 mins measured by EIA", "format": "cell-based", "settings": "Splenocyte, filed as activator, dose 1.25-10 µM, time 1210.0 min", "outline": "(§3)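 Splenocytes from male WT or LANCL2−/− C57BL/6J mice over 8 weeks, stimulated on plates precoated with anti-CD28 (1 μg/mL) and anti-CD3 (5 μg/mL). Compound in cRPMI at 0, 1.25, 2.5, 5, 10 μM, four replicates, plus unstimulated controls. After 20 h, a second 10 min treatment at the same concentrations. Cells washed, lysed in 0.1 M HCl, intracellular cAMP read by direct EIA.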"}, "Mus musculus [17]": {"test_system": "Mus musculus", "assay": "Antiinflammatory activity in C57BL/6J mouse model of DSS-induced colitis assessed as improvement in disease activity at 8 mg/kg, po administered as […] via gavage measured 7 days post DSS challenge", "format": "functional, organism-based", "outline": "(§4)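 Colitis induced in C57BL/6J or LANCL2−/− mice with DSS in drinking water. Compound given at 8 mg/kg/d by daily orogastric gavage from day 0 of the DSS challenge. Assessed at day 7 by disease activity index and by histopathology of colon: formalin-fixed, paraffin 5 μm sections, H&E, scored for leukocytic infiltration, epithelial erosion, mucosal thickening.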"}, "Mus musculus [18]": {"test_system": "Mus musculus", "assay": "Antiinflammatory activity in LANCL2-/- C57BL/6J mouse model of DSS-induced colitis assessed as reduction of MHCII+ CD11c+ […] at 8 mg/kg, po […] via gavage measured 7 days post DSS challenge by immunostaining based flow cytometric analysis", "format": "functional, organism-based", "outline": "as §1"}, "[19]": {"assay": "Tmax in rat plasma at 80 mg/kg, po by LC-MS/MS analysis", "format": "ADME, organism-based", "outline": "as §2"}, "Splenocyte": {"test_system": "Splenocyte", "assay": "Induction of intracellular cAMP production in LANCL2-/- C57BL/6J mouse splenocytes at 1.25 to 10 uM incubated for 20 hrs followed by redosing for 10 mins measured by EIA", "format": "functional, tissue-based", "settings": "dose 1.25-10 µM, time 1210.0 min", "outline": "as §3"}, "[20]": {"assay": "Elimination rate constant in rat at 80 mg/kg, po", "format": "ADME, organism-based", "settings": "in vivo", "outline": "as §2"}, "Mus musculus [21]": {"test_system": "Mus musculus", "assay": "Antiinflammatory activity in C57BL/6J mouse model of DSS-induced colitis assessed as reduction of MHCII+ CD11c+ […] at 8 mg/kg, po administered as single dose via gavage measured 7 days post DSS challenge by immunostaining based flow cytometric analysis", "format": "functional, organism-based"}, "[22]": {"assay": "Tmax in rat at 500 mg/kg, po by LC-MS/MS analysis", "format": "ADME, organism-based", "settings": "in vivo"}, "[23]": {"assay": "Cmax in rat plasma at 80 mg/kg, po measured at 1 hr by LC-MS/MS analysis", "format": "ADME, organism-based", "set-up": "route oral, dose 80 mg/kg, time 1 hrs", "outline": "as §2"}, "Mus musculus [24]": {"test_system": "Mus musculus", "assay": "Antiinflammatory activity in LANCL2-/- C57BL/6J mouse model of DSS-induced colitis at 8 mg/kg, po administered as single dose via gavage measured 7 days DSS challenge", "format": "functional, organism-based"}, "Mus musculus [25]": {"test_system": "Mus musculus", "assay": "Antiinflammatory activity in LANCL2-/- C57BL/6J mouse model of DSS-induced colitis assessed as reduction in leukocyte infiltration of gut mucosa at 8 mg/kg, po administered […] via gavage measured 7 days post DSS challenge by H and E staining based histopathological analysis", "format": "functional, organism-based", "outline": "as §4"}}, "note": "Activity calls are given as the source filed them. The calls are words filed in the database; no cut-off is given here."}
{"smiles": "O=C(c1cccc(-c2nc3ccccc3[nH]2)n1)N1CCN(C(=O)c2cccc(-c3nc4ccccc4[nH]3)n2)CC1", "note": "[OMILANCOR]", "values": [{"measurement": "Activity", "setting": "Mus musculus [1]", "value": "inactive"}, {"measurement": "half-life", "setting": "[2]", "value": 3.1, "unit": "h"}, {"measurement": "Activity", "setting": "Mus musculus [3]", "value": "Active"}, {"measurement": "Activity", "setting": "Mus musculus [4]", "value": "Active"}, {"measurement": "Activity", "setting": "Mus musculus [5]", "value": "Active"}, {"measurement": "Cmax", "setting": "[6]", "value": 17, "unit": "ng/mL"}, {"measurement": "Activity", "setting": "Mus musculus [7]", "value": "inactive"}, {"measurement": "Activity", "setting": "Mus musculus [8]", "value": "Active"}, {"measurement": "Activity", "setting": "Mus musculus [9]", "value": "Active"}, {"measurement": "Activity", "setting": "Mus musculus [10]", "value": "Active"}, {"measurement": "Drug uptake", "setting": "[11]", "value": "Active"}, {"measurement": "Activity", "setting": "Mus musculus [12]", "value": "Active"}, {"measurement": "Activity", "setting": "Mus musculus [13]", "value": "Active"}, {"measurement": "Vz", "setting": "[14]", "value": 3.38, "unit": "L/kg"}, {"measurement": "Activity", "setting": "Mus musculus [15]", "value": "inactive"}, {"measurement": "Activity", "setting": "[16]", "value": "Dose-dependent effect"}, {"measurement": "Activity", "setting": "Mus musculus [17]", "value": "Active"}, {"measurement": "Activity", "setting": "Mus musculus [18]", "value": "inactive"}, {"measurement": "Tmax", "setting": "[19]", "value": 1, "unit": "h"}, {"measurement": "Activity", "setting": "Splenocyte", "value": "inactive"}, {"measurement": "Kel", "setting": "[20]", "value": 0.225, "unit": "h⁻¹"}, {"measurement": "Activity", "setting": "Mus musculus [21]", "value": "Active"}, {"measurement": "Tmax", "setting": "[22]", "value": 4, "unit": "h"}, {"measurement": "Cmax", "setting": "[23]", "value": 28, "unit": "ng/mL"}, {"measurement": "Activity", "setting": "Mus musculus [24]", "value": "inactive"}, {"measurement": "Activity", "setting": "Mus musculus [25]", "value": "inactive"}]}
